In ChEMBL document CHEMBL3259763, “Synthesis and antifilarial activity of chalcone-thiazole derivatives against a human lymphatic filarial parasite, Brugia malayi” (Eur J Med Chem, 2014):
Blank lines part the entries; values can stand above or below the molecule they belong to. Activity calls are given as the source filed them. The calls are words filed in the database; no cut-off is given here.

How the values were obtained:
Vero C1008 [1] = test: (§1) Selectivity index, ratio of CC50 for African green monkey Vero C1008 cells to IC50 for Brugia malayi microflilariae worm; assay type: functional
How it was run: (§2)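 SI computed as CC50 (Vero C1008) divided by IC50 against adult worms or mf; IC50 values from 48 h exposure of parasites to two-fold dilutions at 37 °C, with % inhibition vs DMSO-treated worms and linear interpolation.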

Vero C1008 [2] = test: (§3) Selectivity index, ratio of CC50 for African green monkey Vero C1008 cells to IC50 for Brugia malayi adult worm; assay type: functional; how it was run: as §2
Brugia malayi [3] = test: Antifilarial activity against Brugia malayi adult worm assessed as inhibition of parasite motility after 48 hrs by microscopic analysis; assay type: functional, organism-based
How it was run: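 Freshly isolated adult female B. malayi were washed in HBSS (pH 7.2) and incubated one worm/ml/well, in triplicate, in HBSS with penicillin/streptomycin. Two-fold dilutions from 0.38-40 µM were given in DMSO (final <0.1%), with DMSO controls. After 48 h, motility was scored 0-4 under a microscope. IC50 was found by linear interpolation of percent inhibition versus DMSO.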

Brugia malayi [4] = test: Antifilarial activity against Brugia malayi microflilariae worm assessed as inhibition of parasite motility after 48 hrs by microscopic analysis; assay type: functional, organism-based
How it was run: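 B. malayi microfilariae were washed in HBSS (pH 7.2) and plated at 40-50 mf/100 µL/well, in triplicate, in HBSS with penicillin/streptomycin. Two-fold dilutions from 0.38-40 µM were given in DMSO (final <0.1%), with DMSO controls, for 48 h at 37 °C, 5% CO2. Motility was scored microscopically, and IC50 was found by linear interpolation over control.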

Brugia malayi [5] = test: Antifilarial activity against Brugia malayi adult worm infected in jird assessed as microfilaricidal activity at 1 mg/kg, sc administered for 5 days starting from day 7/8 post-worm transplantation measured on day 7 post-initiation of drug treatment; assay type: functional, organism-based; parameters: dose 1 mg/kg
How it was run: (§4)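 Mf in peritoneal cavity of transplanted jirds were examined on day 7/8 p.i.t. after 5 days of s.c. dosing started on day 7/8; change was expressed as % of the pretreatment mf count.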

Brugia malayi [6] = test: Antifilarial activity against Brugia malayi adult worm infected in jird assessed as reduction in adult worm recovery at 1 mg/kg, sc administered for 5 days starting from day 7/8 post-worm transplantation measured on day 60 post-initiation of drug treatment; assay type: functional, organism-based; parameters: dose 1 mg/kg
How it was run: (§5)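 Jirds carrying intraperitoneally transplanted B. malayi (sub-periodic) adults were dosed s.c. for 5 days starting day 7/8 after transplantation; test agents were suspended fresh daily in 0.1% Tween-80, DEC in water, ivermectin in 0.1% Tween-80. Killed day 60 p.i.t.; worms recovered from peritoneal washings were counted, and % reduction was calculated vs vehicle controls (4-8 animals).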

Brugia malayi [7] = test: Antifilarial activity against Brugia malayi adult worm assessed as inhibition of parasite viability after 48 hrs by MTT assay; assay type: functional
How it was run: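 Adult female B. malayi washed in HBSS pH 7.2, one worm/mL/well in triplicate, exposed 48 h at 37 °C in 5% CO2 to two-fold dilutions (0.38-40 µM; DEC 15.63-1000 µM) in HBSS with penicillin/streptomycin, DMSO <0.1% final; after motility scoring the same worms taken for MTT reduction; % inhibition vs DMSO control, IC50 by linear interpolation.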

Brugia malayi [8] = test: Antifilarial activity against Brugia malayi adult worm infected in jird assessed as embryostatic effect at 1 mg/kg, sc administered for 5 days starting from day 7/8 post-worm transplantation (reference value: 9.80 +/- 5.63%); assay type: functional, organism-based; parameters: dose 1 mg/kg
[9] = as §1; assay type: functional; how it was run: as §2
[10] = Cytotoxicity against African green monkey Vero C1008 cells assessed as cell death by three-fold serial dilution method; assay type: cell-based; conditions: chlorocebus sabaeus
How it was run: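 Vero C1008 cells exposed to three-fold serial dilutions of test agents, starting above 20 x LC100; CC50 obtained by linear interpolation between the concentrations bracketing 50% inhibition.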

Meriones unguiculatus = test: Toxicity in jird infected with Brugia malayi adult worm assessed as normal behaviour at 100 mg/kg, sc administered for 5 days starting from day 7/8 post-worm transplantation measured on day 60 post-initiation of drug treatment; assay type: organism-based; parameters: dose 100 mg/kg, route subcutaneous; conditions: gerbil, in vivo, 120 h
Brugia malayi [11] = test: Antifilarial activity against Brugia malayi adult worm infected in jird assessed as macrofilaricidal efficacy by measuring reduction in adult worm recovery at 100 mg/kg, sc administered for 5 days starting from day 7/8 post-worm transplantation measured on day 60 post-initiation of drug treatment; assay type: functional; conditions: route subcutaneous; how it was run: as §5
[12] = as §3; assay type: functional; how it was run: as §2
Brugia malayi [13] = test: Antifilarial activity against third stage infective larvae (L3) form of Brugia malayi infected in Mastomys coucha assessed as reduction in adult worm recovery at 100 mg/kg, sc administered for 5 days measured on day 91 post-initiation of drug treatment; assay type: functional; conditions: route subcutaneous
How it was run: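 M. coucha carrying 5-7 month old L3-induced sub-periodic B. malayi infections received 5 days of s.c. dosing (vehicle 0.1% Tween-80; DEC in water). Killed day 91 p.i.t.; adults were recovered from teased heart, lung and testes, and % reduction in recovery was calculated vs vehicle controls.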

Brugia malayi [14] = test: Antifilarial activity against third stage infective larvae (L3) form of Brugia malayi infected in Mastomys coucha assessed as female sterilizing efficacy at 100 mg/kg, sc administered for 5 days measured on day 91 post-initiation of drug treatment (reference value: 23%); assay type: functional; conditions: route subcutaneous
Brugia malayi [15] = test: Antifilarial activity against Brugia malayi adult worm infected in jird assessed as microfilaricidal activity at 100 mg/kg, sc administered for 5 days starting from day 7/8 post-worm transplantation measured on day 7 post-initiation of drug treatment; assay type: functional, organism-based; parameters: dose 100 mg/kg; how it was run: as §4
Mastomys coucha = test: Toxicity in Mastomys coucha infected with third stage infective larvae (L3) form of Brugia malayi assessed as normal behaviour at 100 mg/kg, sc administered for 5 days measured on day 91 post-initiation of drug treatment; assay type: organism-based; parameters: dose 100 mg/kg, route subcutaneous; conditions: in vivo, 120 h
Brugia malayi [16] = test: Antifilarial activity against Brugia malayi adult worm infected in jird assessed as embryostatic effect at 100 mg/kg, sc administered for 5 days starting from day 7/8 post-worm transplantation (reference value: 9.80 +/- 5.63%); assay type: functional; conditions: route subcutaneous

Molecule: IVERMECTIN [listing 1 of 2 here]
- Ratio CC50/IC50 (Vero C1008 [1]): 146
- Ratio CC50/IC50 (Vero C1008 [2]): 75.4
- LC100 (Brugia malayi [3]): 5 µM
- LC100 (Brugia malayi [4]): 2.5 µM
- Activity (Brugia malayi [5]): inactive
- inhibition (Brugia malayi [6]): 21.1%
- inhibition (Brugia malayi [7]; dose or concentration not given here): 5.8%
- Activity (Brugia malayi [8]): 43.2%

Molecule: CC(C)(C)c1cc(/C=C/C(=O)c2ccco2)cc(/C=N/c2nccs2)c1O
- Ratio CC50/IC50 [9]: 28.57
- LC100 (Brugia malayi [3]): 40 µM
- LC100 (Brugia malayi [4]): 20 µM
- IC50 (Brugia malayi [4]; Brugia malayi, 48 h): 7.07 µM
- CC50 ([10]; Vero C1008 cells): 220 µM
- inhibition (Brugia malayi [7]): inactive

Molecule: Cc1cc(/C=C/C(=O)c2ccco2)cc(/C=N/c2nccs2)c1O
- LC100 (Brugia malayi [3]): >40 µM
- LC100 (Brugia malayi [4]): >40 µM
- inhibition (INH) (Brugia malayi [7]): 62%

Molecule: CC(C)c1cc(/C=C/C(=O)c2ccco2)cc(/C=N/c2nccs2)c1O
- Activity (Meriones unguiculatus): Non-toxic
- Ratio CC50/IC50 [9]: 17
- inhibition in vivo at 100 mg/kg (Brugia malayi [11]): 18.2%
- Ratio CC50/IC50 [12]: 19
- inhibition in vivo at 100 mg/kg (Brugia malayi [13]): 40.9%
- Activity (Brugia malayi [14]): 30%
- LC100 (Brugia malayi [3]): 10 µM
- IC50 (Brugia malayi [3]; Brugia malayi, 48 h): 3.2 µM
- LC100 (Brugia malayi [4]): 10 µM
- IC50 (Brugia malayi [4]; Brugia malayi, 48 h): 3.5 µM
- CC50 ([10]; Vero C1008 cells): 60 µM
- Activity (Brugia malayi [15]): inactive
- Activity (Mastomys coucha): Non-toxic
- Activity (Brugia malayi [16]): 0%
- inhibition (INH) (Brugia malayi [7]): 63%

Molecule: Cc1ccc(C(=O)/C=C/c2cc(C)c(O)c(/C=N/c3nccs3)c2)cc1
- LC100 (Brugia malayi [3]): >40 µM
- LC100 (Brugia malayi [4]): >40 µM
- inhibition (Brugia malayi [7]): inactive

Molecule: Cc1ccc(C(=O)/C=C/c2cc(/C=N/c3nccs3)c(O)c(C(C)C)c2)cc1
- LC100 (Brugia malayi [3]): >40 µM
- LC100 (Brugia malayi [4]): >40 µM

Molecule: COc1ccc(C(=O)/C=C/c2cc(/C=N/c3nccs3)c(O)c(C(C)C)c2)cc1
- LC100 (Brugia malayi [3]): >40 µM
- LC100 (Brugia malayi [4]): >40 µM
- inhibition (INH) (Brugia malayi [7]): 61%

Molecule: CC(C)(C)c1cc(/C=C/C(=O)c2cccs2)cc(/C=N/c2nccs2)c1O
- Activity (Meriones unguiculatus): Non-toxic
- Ratio CC50/IC50 [9]: 22
- Ratio CC50/IC50 [12]: 44
- inhibition in vivo at 100 mg/kg (Brugia malayi [13]): 48.6%
- Activity (Brugia malayi [14]): 44%
- LC100 (Brugia malayi [3]): 2.5 µM
- IC50 (Brugia malayi [3]; Brugia malayi, 48 h): 0.9 µM
- LC100 (Brugia malayi [4]): 5 µM
- IC50 (Brugia malayi [4]; Brugia malayi, 48 h): 1.8 µM
- CC50 ([10]; Vero C1008 cells): 40 µM
- Activity (Mastomys coucha): Non-toxic
- Activity (Brugia malayi [16]): 100%
- inhibition (INH) (Brugia malayi [7]): 49%

Molecule: Cc1cc(/C=C/C(=O)c2cccs2)cc(/C=N/c2nccs2)c1O
- LC100 (Brugia malayi [3]): >40 µM
- LC100 (Brugia malayi [4]): >40 µM

Molecule: COc1ccc(C(=O)/C=C/c2cc(/C=N/c3nccs3)c(O)c(C(C)(C)C)c2)cc1
- LC100 (Brugia malayi [3]): >40 µM
- LC100 (Brugia malayi [4]): 40 µM
- inhibition (Brugia malayi [7]): inactive

Molecule: CCCc1cc(/C=C/C(=O)c2ccc(OC)cc2)cc(/C=N/c2nccs2)c1O
- LC100 (Brugia malayi [3]): >40 µM
- LC100 (Brugia malayi [4]): >40 µM
- inhibition (Brugia malayi [7]): inactive

Molecule: CC(C)c1cc(/C=C/C(=O)c2cccs2)cc(/C=N/c2nccs2)c1O
- LC100 (Brugia malayi [3]): >40 µM
- LC100 (Brugia malayi [4]): >40 µM
- inhibition (Brugia malayi [7]): inactive

- IC50 (Brugia malayi [3]): 3.05 µM
- IC50 (Brugia malayi [4]): 1.57 µM
Molecule: IVERMECTIN [listing 2 of 2 here]
- CC50 ([10]; vero): 230 µM

Molecule: COc1ccc(C(=O)/C=C/c2cc(C)c(O)c(/C=N/c3nccs3)c2)cc1
- LC100 (Brugia malayi [3]): >40 µM
- LC100 (Brugia malayi [4]): >40 µM
- inhibition (INH) (Brugia malayi [7]): 25%

Molecule: CCCc1cc(/C=C/C(=O)c2ccc(C)cc2)cc(/C=N/c2nccs2)c1O
- LC100 (Brugia malayi [3]): >40 µM
- LC100 (Brugia malayi [4]): >40 µM
- inhibition (Brugia malayi [7]): inactive

Molecule: Cc1ccc(C(=O)/C=C/c2cc(/C=N/c3nccs3)c(O)c(C(C)(C)C)c2)cc1
- LC100 (Brugia malayi [3]): >40 µM
- LC100 (Brugia malayi [4]): 40 µM
- inhibition (Brugia malayi [7]): inactive
